Results published in ChEMBL document CHEMBL1140750, “Dynamic combinatorial mass spectrometry leads to metallo-beta-lactamase inhibitors” (J Med Chem, 2008).

Assays:
[1] = Inhibition of Bacillus cereus metallo-beta-lactamase BcII by dynamic combinatorial mass spectrometry
In short: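 BcII enzyme was preincubated with inhibitor at room temperature in 20 mM HEPES pH 7.0 with 20 µg/mL BSA; inhibitors came from 10 mM DMSO stocks. Imipenem substrate was then added at 20–200 µM, with at least two inhibitor concentrations plus a no-inhibitor control. Hydrolysis was followed by absorbance at 300 or 482 nm at 30 °C. Ki was derived from initial rates by Hanes linearization.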

[2] = Inhibition of metallo-beta-lactamase IMP1

| Compound | Ki [1] [µM] | IC50 [2] [µM] |
| --- | --- | --- |
| CC(=O)Nc1ccc(C(=O)N[C@H](CS)C(=O)O)cc1 | 13.5 |  |
| CC(C)(C)c1ccc(C(=O)N[C@H](CS)C(=O)O)cc1 | 8.4 |  |
| O=C(NC(CS)C(=O)O)c1ccccc1 (single isomer, unassigned; 9a) | 28 |  |
| O=C(NC(CS)C(=O)O)c1ccccc1 (single isomer, unassigned; 9b) | 0.74 |  |
| O=C(Cc1ccccc1)NC(CS)C(=O)O (single isomer, unassigned; 9c) | 154 |  |
| O=C(Cc1ccccc1)NC(CS)C(=O)O (single isomer, unassigned; 9d) | 53 |  |

Now from value to molecule:

| Ki [1] [µM] | IC50 [2] [µM] | Compound |
| --- | --- | --- |
| 125 |  | O=C(O)C(S)C(S)C(=O)O (stereo not given) |
| 44 |  | O=C(CCc1ccccc1)NC(CS)C(=O)O (single isomer, unassigned; 9e) |
| 73 |  | O=C(CCc1ccccc1)NC(CS)C(=O)O (single isomer, unassigned; 9f) |
|  | 170 | O=C(O)CCS [MERCAPTOPROPIONIC ACID] |
